# TDP2 inh: blocks human TDP2 phosphodiesterase activity | 0.34% of 370,000 active | recombinant TDP2, T5PNP hydrolysis, p-nitrophenol absorbance 415 nm | inhibition, % at 12.8 µM | O95551;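 active = inhibition above the mean of all tested compounds plus 3 SD, set per campaign, cut at about 25% in these data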
#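 Assay system: recombinant human TDP2 / Reagent: T5PNP substrate at 5 mM, a TopII-DNA adduct mimic / Measured by: epi absorbance from released p-nitrophenol / Evaluation: % inhibition relative to enzyme-containing and enzyme-free wells / Control set: enzyme-free and DMSO wells / Replicates: each compound tested once, singlicate / Schedule: enzyme reaction with compound for 2 h at 37 °C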
# LEDGF integ inh: blocks HIV-1 LEDGF/p75-dependent DNA integration. TR-FRET IN-LEDGF/p75 DNA integration, Eu/Cy5. 0.64% of 370,000 active. inhibition, % at 3.7 µM;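 active = inhibition above the screen-wide mean plus 3 SD, cut at about 13% in these data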;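 note: signal is the Cy5 over europium emission ratio at 671 and 618 nm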
# CASP6 VEID inh: caspase-6 (human) enzyme inhibition | P55212 | purified caspase-6, Z-VEID-R110 cleavage fluorescence | inhibition, % at 12.5 µM | 0.53% of 350,000 active;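 active = mean inhibition across replicates at least about 35%, with every replicate also reaching that limit, limit read from the data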
# ARFGAP1 inh: rat ARFGAP1 inhibition; Q62848; Arfgap1-stimulated ARF1 GTP hydrolysis, GDP FP detection; inhibition, % at 16.5 µM; 0.26% of 360,000 active; AID 651572;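 active = inhibition above a per-plate limit, mean inhibition of low control wells plus 3 SD, cut at about 25% in these data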
# Target sequence (Q62848 1-136 limits assumed): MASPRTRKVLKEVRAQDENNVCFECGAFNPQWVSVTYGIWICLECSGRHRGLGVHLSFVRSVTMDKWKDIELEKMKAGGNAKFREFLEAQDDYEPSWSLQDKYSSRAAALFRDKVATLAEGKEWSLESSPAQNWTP
#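 Assay system: Rat Arfgap1 GAP domain (His6, aa 1-136), purified enzyme | Buffer or medium: HEPES 25 mM pH 7.5, NaCl 150 mM, MgCl2, DTT | Schedule: GTP hydrolysis reaction 2 h at 25 °C | Signal: FP of antibody-bound GDP Alexa 633 tracer, ex 620/em 688 nm | Measure: Percent inhibition of Arfgap1-stimulated GTP hydrolysis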
# ASAP1 inh: blocks human ASAP1-stimulated Arf1 GTP hydrolysis | Q9ULH1 | 0.19% of 360,000 active | GDP FP detection | inhibition, % at 16.5 µM; in the data active = inhibition above about 25%
# Target sequence (Q9ULH1 325-724 limits assumed): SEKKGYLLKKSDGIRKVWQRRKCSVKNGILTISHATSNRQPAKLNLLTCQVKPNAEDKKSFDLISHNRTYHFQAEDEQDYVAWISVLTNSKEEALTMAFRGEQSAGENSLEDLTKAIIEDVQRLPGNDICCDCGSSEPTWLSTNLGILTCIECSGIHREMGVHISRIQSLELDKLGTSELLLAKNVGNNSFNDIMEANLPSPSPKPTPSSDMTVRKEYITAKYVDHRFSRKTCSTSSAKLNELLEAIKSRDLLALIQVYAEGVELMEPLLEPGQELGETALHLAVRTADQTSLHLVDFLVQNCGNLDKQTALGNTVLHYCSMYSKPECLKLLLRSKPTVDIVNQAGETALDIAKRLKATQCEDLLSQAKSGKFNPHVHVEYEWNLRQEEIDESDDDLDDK
# IN multimer up: HIV-1 integrase multimerization activation, counter-screen; 17% of 2,000 active; activation, % at 7.7 µM; TR-FRET HIV-1 integrase multimerization, biochemical; AID 1053131; shares compounds with LEDGF integ inh; in the data active = activation above about 8.9%
# TRFRET interf: TR-FRET optical interference, LEDGF/p75 integration counter-screen | shares compounds with LEDGF integ inh | TR-FRET optical interference counterscreen, HIV-1 IN multimerization | inhibition, % at 7.7 µM | 2,000 tested, under 10 active | AID 1053135;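 active = inhibition above the mean over all tested compounds plus 3 SD, which no compound reached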
# LEDGF integ conf: LEDGF/p75-dependent HIV-1 integration inhibition, confirmation; inhibition, % at 3.7 µM; TR-FRET LEDGF/p75-dependent HIV-1 integration, biochemical; AID 1053136; 36% of 2,000 active; shares compounds with LEDGF integ inh; in the data active = inhibition above about 14%
# Numbers stand for hits; 0 = inactive; - = not tested or not shown. A selection: hits, their analogues and other compounds. The true share with any hit is near 1.3%.
SMILES,TDP2 inh,LEDGF integ inh,CASP6 VEID inh,ARFGAP1 inh,ASAP1 inh,IN multimer up,TRFRET interf,LEDGF integ conf
O=C1C2C3C=CC(CC3)C2C(=O)N1/N=C/c1ccc(O)c(O)c1 (stereo unspecified),0,0,0,0,0,-,-,-
O=C(O)c1ccc(-n2cccc2/C=C2/SC(=O)N(CC(=O)N3CCCC3)C2=O)cc1,0,36,66,0,0,16,0,36
CCS(=O)(=O)N1CCC2(CC1)OCCN2S(=O)(=O)c1ccccc1,0,26,0,0,0,0,0,0
OCCOCCOc1ccc(-c2nn[nH]n2)cc1,0,17,0,0,0,0,0,0
COc1cccc2c1C(=O)c1c(O)c3c(c(O)c1C2=O)C[C@@](O)(C(=O)CO)C[C@@H]3OC1CC(N)C(O)C(C)O1 (stereo partly specified),0,0,0,0,0,-,-,-
O=C(O)c1cccc(-n2cccc2/C=C/[N+](=O)[O-])c1,0,36,65,0,0,14,0,40
CSc1ccc(CN(C)C(=O)C(Cc2ccccc2)NC(=O)c2ccccc2)cc1 (stereo unspecified),0,0,0,0,0,-,-,-
CCOC(=O)c1sc(NC(=O)CSc2nccn2C)nc1C,0,0,0,0,0,-,-,-
C[C@H](CO)N1C[C@H](C)[C@@H](CN(C)C(=O)Nc2ccc3c(c2)OCO3)OCCCC[C@H](C)Oc2ccc(NC(=O)c3ccccc3)cc2C1=O,-,-,0,-,-,-,-,-
N=c1c(C(=O)NC2CCCCC2)cc2c(=O)n3ccccc3nc2n1Cc1ccco1,0,0,0,0,0,-,-,-
CCCCC[C@@H](C)N1C[C@H](COCc2ccccc2)Oc2cc(N3CC[C@H](N(C)C)C3)ccc2S1(=O)=O,0,16,0,0,0,0,0,0
COc1ccc(S(=O)(=O)N2CCOC2CNC(=O)C(=O)NCc2ccc3c(c2)OCO3)cc1OC (stereo unspecified),0,0,0,0,0,-,-,-
CN=c1scc(-c2ccccc2F)n1/N=C/c1ccc(O)c(O)c1O,0,22,0,0,0,0,0,28
O=C(O)COc1ccccc1/C=C1\SC(=S)N(NC(=O)c2ccccc2O)C1=O,0,0,0,0,0,-,-,-
O=C(O)CCCNC(=O)/C=C/c1ccco1,0,38,60,0,0,38,0,87
N=c1c(C(=O)NCCc2ccccc2)cc2c(=O)n3ccccc3nc2n1Cc1ccco1,0,17.4,0,0,0,0,0,0
C=CCCC1CN(Cc2ccc(OC)cc2)S(=O)(=O)c2c(cccc2N(C)S(=O)(=O)c2ccc(C)cc2)O1 (stereo unspecified),0,89.2,0,0,0,0,0,0
Nc1nc(C(F)(F)F)cc(=O)[nH]1,0,0,0,0,0,-,-,-
O=C(CCC1CCCCC1)Nc1nccs1,0,21,0,0,0,0,0,0
COc1cccc2c1C(=O)c1c(O)c3c(c(O)c1C2=O)CC(O)(C(C)=O)CC3OC1CC(N(C)C)C(O)C(C)O1 (stereo unspecified),0,13.9,0,0,0,0,0,32.0
OC(c1cccc(Cl)c1)c1nc(-c2cccc3cccnc23)cs1 (stereo unspecified),0,0,0,0,0,-,-,-
C[C@H](CO)N1C[C@H](C)[C@H](CN(C)Cc2ccncc2)OCCCC[C@H](C)Oc2ccc(NC(=O)CCCN(C)C)cc2C1=O,-,-,0,-,-,-,-,-
O=c1cc(C(F)(F)F)nc(-n2[nH]c3c(c2=O)CCCC3)[nH]1,0,16.7,-,0,0,0,0,0
Cc1ccc(CN2C(=O)C(CC(C)C)Nc3ncnc(N4CCN(c5ccccn5)CC4)c32)cc1 (stereo unspecified),0,91,0,0,0,0,0,0
CCCNC(=O)N1CCC2(CC1)CN(C(=O)COC)[C@H](CO)c1c2c2ccc(OC)cc2n1C,-,-,0,-,-,-,-,-
SMILES,TDP2 inh,LEDGF integ inh,CASP6 VEID inh,ARFGAP1 inh,ASAP1 inh,IN multimer up,TRFRET interf,LEDGF integ conf
Cc1cccc(NC(=O)c2ccccc2SCc2ccc(F)cc2)n1,0,53.1,0,0,0,0,0,0
Cc1cccc[n+]1CCCCCCCCCC[n+]1ccccc1C,0,21,0,0,0,0,0,0
COC(=O)c1sc2nc3c(cc2c1N)CCCC3,0,0,0,0,0,-,-,-
CCCCN1Cc2c(nc3cc(-c4ccco4)[nH]n3c2=O)C1=O,0,32,44,0,0,0,0,0
CCC(=O)Nc1cccc(NC(=O)c2ccccc2Cl)c1,0,56,0,0,0,0,0,0
CN1CCC/C1=C/C=C1\SC(=S)NC1=O,0,18,0,0,0,17,0,0
Cc1nn(C)c(C)c1/C=N/NC(=O)CCn1cc([N+](=O)[O-])cn1,0,15,0,0,0,0,0,0
COc1cc(/C=C2\NC(=O)NC2=O)cc(Br)c1OC,0,0,0,0,0,-,-,-
CN(C)C(=O)N1CCC(C(=O)N2CCCC(C(=O)c3cccc4ccccc34)C2)CC1 (stereo unspecified),0,0,0,0,0,-,-,-
O=C(CCNS(=O)(=O)c1ccccc1C(F)(F)F)NNC(=O)C1COc2ccccc2O1 (stereo unspecified),0,0,0,0,0,-,-,-
C=CCn1cnc2c(NCc3ccccc3)ncnc21,0,89,-,0,0,0,0,0
Cn1c(SCCc2ccc([N+](=O)[O-])cc2)nccc1=O,0,59.7,0,0,0,0,0,0
CC(=O)Nc1ccc2c(c1)nc1n2CCN(C(C)c2ccccc2)C1 (stereo unspecified),0,0,0,0,0,-,-,-
O=C(O)CN1C(=O)/C(=C\c2cccc(OCc3ccccc3F)c2)SC1=S,0,0,0,0,0,-,-,-
O=C(O)c1cc(-c2ccco2)[nH]n1,0,15,-,0,0,0,0,0
COc1cc2c(NCCCCCO)ncnc2c(OC)c1OC,0,0,0,0,0,-,-,-
COc1ccc(-c2cn[nH]c2-c2ccc(OCc3ccccc3)cc2O)cc1,0,0,0,0,0,-,-,-
CC(=O)Nc1ccc(NC(=O)C2CCCN(C(=O)c3ccc(Cl)cc3)C2)cc1 (stereo unspecified),0,0,0,0,0,-,-,-
O=C1/C(=C\c2ccco2)SC(=S)N1c1ccccc1,0,21,-,0,0,0,0,21
Cn1nnc(NC(=S)NC(=O)/C=C/c2ccco2)n1,0,14,0,0,0,0,0,0

# From PubChem
